# Assay results: publication PMC6863157 (Investigational new drugs, 2016)
# Assays:
# [1] = Plasma pharmacokinetics; format: in vivo, human; conditions: for half-life: human, plasma; for CL/F apparent plasma clearance: steady state, geometric mean (%CV)
# How it was run: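 Advanced solid tumor patients took oral test compound capsules once daily on 21-day on/7-day off or 14-day on/14-day off schedules in 28-day cycles. Serial plasma was sampled after the first dose (Day 1) and last dose (Day 21 or 14) of Cycle 1, plus pre-dose on Day 1 of later cycles. Analysis was by validated LC-MS/MS with noncompartmental analysis. Racc = Day 21 AUC0–24/Day 1 AUC0–24.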
# [2] = tested on: RAS- or RAF-mutant FDG-PET-avid tumors; experiment: FDG-PET pharmacodynamic; format: in vivo, human; conditions: Cycle 1 Day 10–14 (on drug); 60-mg (21/7) MTD; 8 of 17
# [3] = tested on: advanced solid tumors; experiment: Tumor response by RECIST; format: in vivo, human; conditions: for partial responses (PRs): melanoma patients
# How it was run: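 Oral test compound was given once daily at 60 mg (21/7) or 100 mg (14/14) in 28-day cycles. Patients with measurable lesions had CT at screening and about every 8 weeks, assessed by RECIST. CR/PR was confirmed 4 weeks after first documentation. Archival tissue was typed for BRAF V600, NRAS Q61 and KRAS G12/13 mutations. Responses were summarized as frequency counts and percentages.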
# [4] = tested on: patients with advanced solid tumors; conditions: in vivo
# [5] = tested on: phosphorylation of ERK1/2 in cell lines harboring KRAS or BRAF mutations; conditions: cited from earlier work
# [6] = tested on: patients with advanced solid tumors; experiment: Phase Ia dose escalation/expansion: safety, DLT, MTD, adverse events; conditions: oral once daily
structure (smiles),measurement,setting,value
O=C(c1ccc(F)c(F)c1Nc1ccc(I)cc1F)N1CC(O)([C@@H]2CCCCN2)C1 [cobimetinib],exposure vs dose,[1]; from 0.05 mg/kg (approximately 3.5 mg for a 70-kg adult) to 100 mg,dose-proportional
same,half-life,"[1]; oral, 100 mg, t1/2 elimination half-life, 100 mg (14/14), geometric mean (range), n 13",2.25 days
same,half-life,"[1]; oral, mean terminal half-life, across all doses",2.04 days
same,half-life,"[1]; oral, terminal half-life, range, across all doses",0.958 to 3.33 days
same,median tmax,"[1]; oral, all cohorts",one to three
same,CL/F apparent plasma clearance,"[1]; 60 mg (21/7), n 37",13.8 (61) L/h
same,CL/F apparent plasma clearance,"[1]; 100 mg (14/14), n 18",14.8 (92) L/h
same,FDG-PET metabolic response rate,[2],47%
same,RECIST responses,[3]; 28 patients with KRAS-mutant colorectal cancer,no responses
same,patients with prolonged stable disease (SD) of five months or greater,[3]; all tumor types,five
same,partial responses (PRs),[3]; 60 mg on the 21/7 dosing schedule,three
same,partial responses (PRs),[3]; 100 mg 14/14 dosing schedule,three
same,duration of stable disease,[3]; patient with adenoid cystic carcinoma,7 months
same,duration of stable disease,[3]; patient with carcinoid,≥ 47 months
same,duration of stable disease,[3]; patient with esophageal tumor,6 months
same,duration of stable disease,[3]; patient with non-small cell lung cancer,13 months
same,median time on cobimetinib of responders,"[3]; seven responders, range 42–721+ days",280 days
same,incidence of edema,[4]; human,34%
same,incidence of treatment-related rash,[4]; human,54%
same,median onset of rash,[4]; human,12 days
same,median rash duration,[4]; human,20 days
same,patients with Grade ≥ 2 central serous retinopathy (CSR),[4]; human,5%
same,"patients with at least one SAE, regardless of causality",[4]; human,42%
same,patients with at least one treatment-related AE,[4]; human,90%
same,patients with dose reductions due to treatment-related rash,[4]; human,4%
same,"patients with gastrointestinal disorder SAEs, regardless of causality",[4]; human,14%
same,patients with treatment-related AEs that led to dose reductions or interruption,[4]; human,25%
same,treatment-related AEs that were Grade 1–2,[4]; human,72%
same,treatment-related rash that was Grade 1 or 2,[4]; human,94%
same,patients who experienced DLTs,[4],four
same,retinal vein occlusion,[4],no reports
same,reversibility of visual adverse events,[4],reversible and resolved within one week
same,symptomatic decreases in LVEF,[4],No events
same,effect on ERK1/2 phosphorylation,[5],inhibits the phosphorylation of ERK1/2
same,maximum tolerated dose (MTD),[6]; 14/14 dosing schedule,100 mg
same,maximum tolerated dose (MTD),[6]; 21/7 dosing schedule,60 mg
